The text below walks through data of ChEMBL document CHEMBL4033795, “Design, Synthesis, and Structure-Activity Relationship Study of 2-Oxo-3,4-dihydropyrimido[4,5- d]pyrimidines as New Colony Stimulating Factor 1 Receptor (CSF1R) Kinase Inhibitors” (J Med Chem, 2018).

Data set [1] relates to RAW264.7. The data set can be described thus: Downregulation of ARG1 mRNA expression in mouse RAW264.7 cells after 48 hrs by qRT-PCR analysis relative to DMSO. In kind it is functional, cell-based. In outline:
(§1)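 RAW264.7 macrophages were treated 48 h with compound at 0.08, 0.4 or 2.0 μM, or DMSO vehicle. Total RNA was extracted with TRIzol and transcripts were quantified by qRT-PCR using gene-specific primers. Run three times, each in triplicate.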

The target of data set [2] is Macrophage colony-stimulating factor 1 receptor (Homo sapiens, UniProt P07333). Put plainly: Inhibition of recombinant human His-tagged CSF1R cytoplasmic domain (538 to 910 residues) expressed in baculovirus using tyr4 peptide as substrate after 1 hr by FRET-based Z'-Lyte assay. In outline:
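Z′-Lyte FRET assay with CSF1R or EGFR and 2 μM Tyr4 peptide substrate in 1× kinase buffer. ATP was supplied as a 100 μM solution, a stock and not the final concentration. Compounds were 3-fold serially diluted in DMSO. Reaction ran 1 h at room temperature, followed by 1 h development and a stop reagent. Phospho-peptide, no-ATP and DMSO controls were included. IC50 by curve fitting; mean of at least three independent experiments.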

The target in data set [3] is Epidermal growth factor receptor (Homo sapiens, UniProt P00533). Put plainly: Inhibition of recombinant human wild type GST-tagged EGFR cytoplasmic domain (668 to 1210 residues) expressed in baculovirus using tyr4 peptide as substrate after 1 hr by FRET-based Z'-Lyte assay.
Data set [4] is described as follows: Cmax in Sprague-Dawley rat at 25 mg/kg administered via oral gavage measured up to 72 hrs by LC/MS analysis. The data set is classed as ADME, organism-based. Set-up: dose 25 mg/kg, route oral. To be noted: in vivo. In outline: (§2)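 Male Sprague-Dawley rats, 4–6 weeks old, acclimatised 1 week, were dosed iv at 5 mg/kg or by oral gavage at 25 mg/kg. Vehicle was 2% DMSO, 4% EtOH, 4% castor oil, 90% H2O. Blood was drawn by orbital sinus puncture from 2 min to 72 h into heparinized tubes. Plasma was assayed by LC/MS with propranolol as internal standard. Three animals per group.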

Data set [5] is described as follows: Half life in Sprague-Dawley rat at 5 mg/kg, iv measured up to 72 hrs by LC/MS analysis. To be noted: in vivo. In kind it is ADME, organism-based. In outline: as §2
Another data set deals with Rattus norvegicus. Put plainly: Apparent clearance in Sprague-Dawley rat at 25 mg/kg administered via oral gavage measured up to 72 hrs by LC/MS analysis. To be noted: in vivo, iv, 5 mg/kg, in the assay text read “5 mg/kg administered intravenously” for “25 mg/kg administered via oral gavage”. The data set is classed as ADME, organism-based. In outline: as §2
Data set [6] in a line: Oral bioavailability in Sprague-Dawley rat at 25 mg/kg administered via gavage measured up to 72 hrs by LC/MS analysis. To be noted: in vivo. In kind it is ADME, organism-based. In outline:
as §2

In data set [7] the target is Receptor-type tyrosine-protein kinase FLT3 (Homo sapiens, UniProt P36888). Put plainly: Inhibition of recombinant human His-tagged FLT3 (564 to 958 residues) expressed in baculovirus using poly (Glu,Tyr) as substrate after 2 hrs by PK-Light ATP assay.
For data set [8], the target named is Platelet-derived growth factor receptor alpha (Homo sapiens, UniProt P16234). The data set can be described thus: Inhibition of recombinant cytoplasmic human GST-tagged PDGFRalpha expressed in baculovirus using poly (4:1 Glu, Tyr) peptide as substrate after 1 hr by ADP-Glo assay.
For data set [9], the target named is Cytoplasmic tyrosine-protein kinase BMX (Homo sapiens) (UniProt P51813). Put plainly: Inhibition of recombinant human BMX (M1 to H675 residues) expressed in bacterial expression system at 100 nM by KINOMEscan assay relative to control.
Data set [10] deals with Vascular endothelial growth factor receptor 2 (Homo sapiens) (UniProt P35968). The data set can be described thus: Inhibition of human KDR (R787 to P1253 residues) expressed in mammalian expression system at 100 nM by KINOMEscan assay relative to control.
The target in data set [11] is Tyrosine-protein kinase Lyn (Homo sapiens) (UniProt P07948). Put plainly: Inhibition of recombinant human LYN-B expressed in bacterial expression system at 100 nM by KINOMEscan assay relative to control.
Data set [12] addresses T1, Macrophage colony-stimulating factor 1 receptor (Mus musculus) (UniProt P09581).
T1 sequence (whole entry): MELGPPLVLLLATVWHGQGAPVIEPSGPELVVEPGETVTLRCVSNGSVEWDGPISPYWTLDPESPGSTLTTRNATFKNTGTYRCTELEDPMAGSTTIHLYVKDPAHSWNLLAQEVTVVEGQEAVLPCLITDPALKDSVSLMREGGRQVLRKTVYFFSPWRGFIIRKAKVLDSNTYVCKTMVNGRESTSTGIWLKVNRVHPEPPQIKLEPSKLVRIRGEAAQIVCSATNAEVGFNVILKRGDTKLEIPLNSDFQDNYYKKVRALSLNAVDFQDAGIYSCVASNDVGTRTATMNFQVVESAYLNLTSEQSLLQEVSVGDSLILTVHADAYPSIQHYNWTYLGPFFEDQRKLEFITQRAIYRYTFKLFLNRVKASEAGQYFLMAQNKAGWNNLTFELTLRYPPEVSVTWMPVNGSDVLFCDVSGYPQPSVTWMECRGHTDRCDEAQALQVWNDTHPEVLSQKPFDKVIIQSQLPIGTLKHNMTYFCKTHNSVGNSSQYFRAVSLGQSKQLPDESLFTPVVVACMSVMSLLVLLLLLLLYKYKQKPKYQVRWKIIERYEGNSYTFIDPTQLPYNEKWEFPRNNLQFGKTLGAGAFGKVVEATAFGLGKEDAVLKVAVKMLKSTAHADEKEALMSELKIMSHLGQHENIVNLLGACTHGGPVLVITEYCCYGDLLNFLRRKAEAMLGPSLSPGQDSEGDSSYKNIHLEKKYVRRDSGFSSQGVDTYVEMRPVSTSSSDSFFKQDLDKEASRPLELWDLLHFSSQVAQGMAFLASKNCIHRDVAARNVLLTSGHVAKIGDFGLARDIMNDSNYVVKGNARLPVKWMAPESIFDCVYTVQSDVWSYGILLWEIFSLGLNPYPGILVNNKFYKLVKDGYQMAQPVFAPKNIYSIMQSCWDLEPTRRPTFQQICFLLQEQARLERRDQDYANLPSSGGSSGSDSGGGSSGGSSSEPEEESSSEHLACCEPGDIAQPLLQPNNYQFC
Put plainly: Inhibition of CSF1R in mouse RAW264.7 cells assessed as suppression of AKT phosphorylation preincubated for 6 hrs followed by CSF1 stimulation for 20 mins by Western blot analysis. The data set is classed as cell-based. In outline: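 RAW264.7 cells were seeded, incubated overnight and treated 6 h with graded compound concentrations, then stimulated 20 min with CSF-1 (50 ng/mL). Lysates were run on 8−12% SDS-PAGE and immunoblotted for p-CSF1R (Tyr723), CSF1R, p-AKT, AKT and GAPDH. Bands were quantified and normalized to GAPDH. Mean ± SEM of at least three experiments.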

Data set [13] has as its system RAW264.7. The data set can be described thus: Downregulation of MMP9 mRNA expression in mouse RAW264.7 cells after 48 hrs by qRT-PCR analysis relative to DMSO. In kind it is functional, cell-based. In outline: as §1
Another data set is filed under the species Homo sapiens. The data set can be described thus: Selectivity ratio of IC50 for recombinant human PDGFRbeta expressed in baculovirus to IC50 for recombinant human His-tagged CSF1R cytoplasmic domain (538 to 910 residues) expressed in baculovirus.

Cytoplasmic tyrosine-protein kinase BMX (Homo sapiens), sequence (P51813 whole entry, the tested form may be a part): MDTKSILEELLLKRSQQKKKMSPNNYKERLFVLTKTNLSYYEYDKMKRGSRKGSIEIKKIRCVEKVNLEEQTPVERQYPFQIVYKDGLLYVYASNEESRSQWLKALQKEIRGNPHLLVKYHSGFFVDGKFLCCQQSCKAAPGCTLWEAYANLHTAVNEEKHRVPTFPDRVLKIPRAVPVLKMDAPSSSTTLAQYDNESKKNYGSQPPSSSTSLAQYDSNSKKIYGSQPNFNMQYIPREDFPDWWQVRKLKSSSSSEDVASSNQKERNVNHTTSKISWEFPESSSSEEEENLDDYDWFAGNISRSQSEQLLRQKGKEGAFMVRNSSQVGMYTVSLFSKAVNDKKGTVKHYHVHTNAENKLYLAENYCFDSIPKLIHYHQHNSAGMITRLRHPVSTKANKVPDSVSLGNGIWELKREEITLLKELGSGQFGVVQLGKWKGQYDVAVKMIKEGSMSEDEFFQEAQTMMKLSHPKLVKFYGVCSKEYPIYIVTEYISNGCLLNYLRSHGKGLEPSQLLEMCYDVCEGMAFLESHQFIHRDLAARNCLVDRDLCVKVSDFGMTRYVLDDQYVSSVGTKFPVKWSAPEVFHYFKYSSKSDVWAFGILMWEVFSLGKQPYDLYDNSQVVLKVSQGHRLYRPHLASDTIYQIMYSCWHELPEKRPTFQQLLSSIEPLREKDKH
Tyrosine-protein kinase Lyn (Homo sapiens), sequence (P07948 2-512 limits assumed): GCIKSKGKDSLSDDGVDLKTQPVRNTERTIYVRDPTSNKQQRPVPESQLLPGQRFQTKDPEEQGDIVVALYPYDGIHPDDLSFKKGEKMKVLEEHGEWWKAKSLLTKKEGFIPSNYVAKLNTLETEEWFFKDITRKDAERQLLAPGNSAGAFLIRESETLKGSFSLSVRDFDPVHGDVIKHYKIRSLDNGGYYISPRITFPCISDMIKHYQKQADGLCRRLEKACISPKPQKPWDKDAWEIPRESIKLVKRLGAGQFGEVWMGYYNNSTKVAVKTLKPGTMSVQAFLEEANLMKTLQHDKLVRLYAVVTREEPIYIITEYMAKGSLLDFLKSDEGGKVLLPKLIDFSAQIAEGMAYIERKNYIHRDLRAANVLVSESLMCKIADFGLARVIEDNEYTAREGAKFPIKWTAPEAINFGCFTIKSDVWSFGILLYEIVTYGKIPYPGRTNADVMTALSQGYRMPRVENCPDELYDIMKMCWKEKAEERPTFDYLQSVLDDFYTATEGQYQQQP
Receptor-type tyrosine-protein kinase FLT3, sequence (P36888 whole entry, the tested form may be a part): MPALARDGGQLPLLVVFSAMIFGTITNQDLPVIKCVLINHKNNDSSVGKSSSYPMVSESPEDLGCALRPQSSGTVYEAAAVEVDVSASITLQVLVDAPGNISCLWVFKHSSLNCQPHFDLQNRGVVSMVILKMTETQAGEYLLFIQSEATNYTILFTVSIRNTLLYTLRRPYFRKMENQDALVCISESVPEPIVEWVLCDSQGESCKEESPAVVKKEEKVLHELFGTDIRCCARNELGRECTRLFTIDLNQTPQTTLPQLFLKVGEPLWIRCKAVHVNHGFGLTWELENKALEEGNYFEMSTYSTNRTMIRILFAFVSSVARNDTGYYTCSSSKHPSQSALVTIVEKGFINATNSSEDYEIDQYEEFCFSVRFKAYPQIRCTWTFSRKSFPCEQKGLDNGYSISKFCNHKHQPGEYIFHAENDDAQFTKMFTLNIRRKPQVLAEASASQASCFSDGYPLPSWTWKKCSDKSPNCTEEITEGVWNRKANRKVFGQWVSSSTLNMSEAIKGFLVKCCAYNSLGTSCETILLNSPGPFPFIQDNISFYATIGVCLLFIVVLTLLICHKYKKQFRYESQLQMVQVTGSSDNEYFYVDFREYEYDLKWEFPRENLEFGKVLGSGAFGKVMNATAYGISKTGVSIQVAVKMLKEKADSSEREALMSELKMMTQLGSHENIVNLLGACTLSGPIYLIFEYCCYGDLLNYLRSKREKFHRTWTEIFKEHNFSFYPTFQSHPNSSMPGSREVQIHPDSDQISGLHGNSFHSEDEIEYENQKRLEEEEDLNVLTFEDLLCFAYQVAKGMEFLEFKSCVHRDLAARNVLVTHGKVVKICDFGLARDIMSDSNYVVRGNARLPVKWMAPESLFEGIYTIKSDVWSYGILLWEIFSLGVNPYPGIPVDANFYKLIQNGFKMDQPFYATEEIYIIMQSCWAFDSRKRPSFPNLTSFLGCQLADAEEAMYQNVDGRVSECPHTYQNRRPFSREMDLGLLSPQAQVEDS
Vascular endothelial growth factor receptor 2 (Homo sapiens), sequence (P35968 whole entry, the tested form may be a part): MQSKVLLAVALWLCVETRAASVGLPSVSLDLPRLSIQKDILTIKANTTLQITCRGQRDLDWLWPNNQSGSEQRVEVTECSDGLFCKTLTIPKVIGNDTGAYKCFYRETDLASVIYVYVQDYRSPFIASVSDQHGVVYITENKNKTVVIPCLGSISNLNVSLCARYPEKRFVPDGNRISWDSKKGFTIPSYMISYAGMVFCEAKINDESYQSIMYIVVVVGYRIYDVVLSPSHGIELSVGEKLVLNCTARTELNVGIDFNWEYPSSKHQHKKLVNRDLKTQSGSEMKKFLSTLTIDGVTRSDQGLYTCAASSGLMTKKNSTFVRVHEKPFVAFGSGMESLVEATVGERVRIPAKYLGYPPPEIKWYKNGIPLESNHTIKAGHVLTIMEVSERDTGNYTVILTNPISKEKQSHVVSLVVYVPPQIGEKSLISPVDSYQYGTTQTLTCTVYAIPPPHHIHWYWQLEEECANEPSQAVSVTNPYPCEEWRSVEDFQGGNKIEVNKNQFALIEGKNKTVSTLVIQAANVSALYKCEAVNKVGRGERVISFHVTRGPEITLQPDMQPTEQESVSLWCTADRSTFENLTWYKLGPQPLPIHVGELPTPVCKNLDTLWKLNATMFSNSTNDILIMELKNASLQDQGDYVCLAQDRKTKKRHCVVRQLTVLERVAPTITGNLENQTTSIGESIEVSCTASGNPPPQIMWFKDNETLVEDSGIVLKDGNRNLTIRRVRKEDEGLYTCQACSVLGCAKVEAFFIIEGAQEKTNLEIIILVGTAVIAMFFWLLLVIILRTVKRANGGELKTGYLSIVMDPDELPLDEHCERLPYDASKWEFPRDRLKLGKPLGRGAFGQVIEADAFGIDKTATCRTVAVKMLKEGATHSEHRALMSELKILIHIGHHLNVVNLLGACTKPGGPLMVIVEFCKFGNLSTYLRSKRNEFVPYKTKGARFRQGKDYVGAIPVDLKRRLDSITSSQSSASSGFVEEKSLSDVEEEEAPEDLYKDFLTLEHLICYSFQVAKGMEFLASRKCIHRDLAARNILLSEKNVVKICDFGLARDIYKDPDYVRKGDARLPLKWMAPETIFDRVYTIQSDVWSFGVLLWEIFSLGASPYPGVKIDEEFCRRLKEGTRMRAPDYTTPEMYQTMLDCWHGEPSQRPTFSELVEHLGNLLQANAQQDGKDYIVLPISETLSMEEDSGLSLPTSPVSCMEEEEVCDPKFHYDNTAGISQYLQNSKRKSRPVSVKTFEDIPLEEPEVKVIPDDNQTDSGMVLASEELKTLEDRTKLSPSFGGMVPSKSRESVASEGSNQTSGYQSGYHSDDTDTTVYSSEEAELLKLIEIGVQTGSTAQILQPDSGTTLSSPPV
Platelet-derived growth factor receptor alpha, sequence (P16234 whole entry, the tested form may be a part): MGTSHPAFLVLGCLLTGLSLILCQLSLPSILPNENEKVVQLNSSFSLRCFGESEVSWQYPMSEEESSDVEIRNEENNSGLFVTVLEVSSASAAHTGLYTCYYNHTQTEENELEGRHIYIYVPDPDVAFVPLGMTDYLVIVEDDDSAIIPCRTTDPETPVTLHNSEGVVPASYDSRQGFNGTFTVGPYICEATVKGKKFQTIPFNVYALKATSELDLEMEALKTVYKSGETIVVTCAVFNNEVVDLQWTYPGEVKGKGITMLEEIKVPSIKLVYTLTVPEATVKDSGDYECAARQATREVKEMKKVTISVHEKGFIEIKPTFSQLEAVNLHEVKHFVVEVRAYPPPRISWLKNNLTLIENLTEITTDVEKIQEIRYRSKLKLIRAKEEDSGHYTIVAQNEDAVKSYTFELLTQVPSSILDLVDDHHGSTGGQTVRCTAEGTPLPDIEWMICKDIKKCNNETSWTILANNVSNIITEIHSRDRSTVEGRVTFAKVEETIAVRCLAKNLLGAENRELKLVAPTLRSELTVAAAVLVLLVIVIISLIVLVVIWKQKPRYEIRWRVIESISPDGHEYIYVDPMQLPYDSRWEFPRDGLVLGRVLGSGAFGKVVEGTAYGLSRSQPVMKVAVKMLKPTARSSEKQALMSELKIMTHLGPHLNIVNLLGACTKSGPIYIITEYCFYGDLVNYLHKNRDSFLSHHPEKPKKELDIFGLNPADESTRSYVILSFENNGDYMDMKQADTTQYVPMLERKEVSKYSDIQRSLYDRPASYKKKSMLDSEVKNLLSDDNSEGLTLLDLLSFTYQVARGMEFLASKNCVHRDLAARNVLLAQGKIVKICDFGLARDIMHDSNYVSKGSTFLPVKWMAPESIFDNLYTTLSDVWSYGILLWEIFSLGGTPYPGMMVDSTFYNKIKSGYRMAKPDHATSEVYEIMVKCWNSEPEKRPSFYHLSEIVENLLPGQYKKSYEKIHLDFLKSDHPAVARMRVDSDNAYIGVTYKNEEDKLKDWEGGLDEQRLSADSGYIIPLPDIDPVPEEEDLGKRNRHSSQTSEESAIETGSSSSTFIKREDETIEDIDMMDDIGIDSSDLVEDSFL

Turning to `CCC(=O)N1CC[C@H](N2C(=O)N(c3cc(OC)ccc3Cl)Cc3cnc(Nc4ccc(N5CCN(C6COC6)CC5)c(C)c4)nc32)C1`, the Activity entry in the data set on RAW264.7 [1] and with RAW264.7 [13] was “Dose-dependent effect” in each case. For the same compound, the IC50 in data set [2] amounted to 3 nM; in data set [3] it was 360 nM; in data set [7], 37 nM; in [8], 74 nM. The compound also yielded a Cmax in data set [4] of 2520 ng/mL. Further, the half-life in [5] was 1.08 h. Moreover, in the data set with Rattus norvegicus, the “CL(app)” value amounted to 28.8 mL/min/kg. Also, in data set [6], the bioavailability was 44.4%. Further, the inhibition in data set [9] was more than 90%; in data set [10] it was more than 90%; in data set [11], more than 90%; in data set [12], “Dose-dependent effect”. Also, the Ratio IC50 in the data set listed under Homo sapiens was 10 to 35.
